Data taken from ChEMBL document CHEMBL4270599, “Synthesis of a 3'-C-ethynyl-β-d-ribofuranose purine nucleoside library: Discovery of C7-deazapurine analogs as potent antiproliferative nucleosides” (Eur J Med Chem, 2018).

Test system: Vaccinia virus
Assay: Antiviral activity against Vaccinia virus Lederle infected in HELF cells assessed as inhibition of virus-induced cytopathogenicity
Format: functional, organism-based
Details: Orthopoxvirus vaccinia
Outline: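 Confluent human embryonic lung fibroblast monolayers in 96-well plates were infected with 100 CCID50 of virus or, for VZV, 20 PFU, in the presence of varying compound concentrations. For HCMV/VZV-type assays, residual virus was removed after 1–2 h before compound addition. Cytopathicity or plaque formation was scored once complete in untreated infected controls. […] Highest concentration tested was 100 μM.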

Structure (SMILES)	EC50 [µM]
C#C[C@@]1(O)[C@@H](CO)O[C@@H](n2ccc3c(Cl)ccnc32)[C@@H]1O	> 100
C#C[C@@]1(O)[C@@H](CO)O[C@@H](n2cc(Br)c3c(Cl)ccnc32)[C@@H]1O	> 100
CC[C@@]1(O)[C@@H](CO)O[C@@H](n2cc(Cl)c3c(N)ncnc32)[C@@H]1O	0.73
C#C[C@@]1(O)[C@@H](CO)O[C@@H](n2cc(I)c3c(Cl)ccnc32)[C@@H]1O	> 100
C#C[C@@]1(O)[C@@H](CO)O[C@@H](n2cc(Cl)c3c(Cl)ccnc32)[C@@H]1O	> 100
Nc1nc2c(ncn2COCCO)c(=O)[nH]1 [ACYCLOVIR]	> 250
Nc1nc2c(ncn2COC(CO)CO)c(=O)[nH]1 [GANCICLOVIR]	> 100
